Data taken from ChEMBL document CHEMBL1152984, “Design, synthesis, and structure-activity relationships of benzophenone-based tetraamides as novel antibacterial agents” (J Med Chem, 2009).
≈ marks a conversion by molar mass, not a printed value. Calls of active or inactive are those of the source. The rule behind the calls is not given here.

Legend:
Staphylococcus aureus [1] = assay: Antibacterial activity against Staphylococcus aureus ATCC 29213 assessed as inhibition of DNA synthesis at 8 times MIC treated 5 mins before [3H]thymidine challenge measured after 30 mins by [3H]thymidine incorporation assay; format: functional, organism-based
How it was run: (§1)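 Cells were added to triplicate wells with compound (0.25-4.0 μg/mL), with 5% DMSO as the no-drug control; protein-synthesis reactions used M9 minimal medium. After 5 min at room temperature, 0.5-1.0 μCi of [3H]thymidine, uridine, N-acetylglucosamine or leucine was added. Reactions ran 15-30 min (60 min for cell wall). Cold-TCA precipitates were filtered, washed and scintillation-counted.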

Staphylococcus aureus [2] = assay: Antibacterial activity against methicillin-resistant Staphylococcus aureus; format: functional
Nucleic Acid [3] = assay: Binding affinity to DNA AT hairpin (5'-CGAAAAACAAAAAGTTTTTCG- 3') oligonucleotide by ethidium bromide displacement assay; format: nucleic-acid assay
How it was run: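 DNA binding: ethidium bromide (4.0 μM) and AT hairpin (8.0 μM) in 0.1 M Tris-HCl with 25 mM NaCl, pH 7.0, were titrated with compound. Fluorescence (ex 545, em 595 nm) was read after 5 min and corrected for volume. K = K_EB[E]/[agent], where [agent] is the concentration that lowers fluorescence by 50%.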

Staphylococcus aureus [4] = assay: Antibacterial activity against vancomycin-resistant Staphylococcus aureus; format: functional
Staphylococcus aureus [5] = assay: Antibacterial activity against Staphylococcus aureus ATCC 29213 assessed as inhibition of protein synthesis at 8 times MIC treated 5 mins before [3H]leucine challenge measured after 30 mins by [3H]leucine incorporation assay; format: functional, organism-based; how it was run: as §1
Staphylococcus aureus [6] = assay: Antibacterial activity against Staphylococcus aureus ATCC 29213 assessed as inhibition of RNA synthesis at 8 times MIC treated 5 mins before [3H]uridine challenge measured after 30 mins by [3H]uridine incorporation assay; format: functional, organism-based; how it was run: as §1
Staphylococcus aureus [7] = assay: Antibacterial activity against Staphylococcus aureus ATCC 29213 assessed as inhibition of cell wall synthesis at 8 times MIC treated 5 mins before [3H]N-acetylglucosamine challenge measured after 30 mins by [3H]N-acetylglucosamine incorporation assay; format: functional, organism-based
How it was run: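 Culture added to triplicate wells with agent (0.25-4.0 μg/mL) or 5% DMSO no-drug control. Pre-incubated 5 min at room temperature, then [3H]N-acetylglucosamine at 0.5-1.0 μCi. Stopped with cold 5% TCA and held 30 min on ice. Precipitate filter-collected, washed, and scintillation counted. Vancomycin was the positive control.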

Staphylococcus aureus [8] = assay: Antibacterial activity against Staphylococcus aureus ATCC 29213 assessed as inhibition of lipid synthesis at 8 times MIC treated 5 mins before [3H]glycerol challenge measured after 60 mins by [3H]glycerol incorporation assay; format: functional, organism-based
How it was run: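 S. aureus at early exponential phase, 0.1 mL cells in triplicate tubes with agent (0.25-4.0 μg/mL) or cerulenin control. Pre-incubated 5 min at room temperature before adding [3H]glycerol at 0.5 μCi. After centrifugation, the organic phase was dried and counted by liquid scintillation.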

Staphylococcus aureus [9] = assay: Antibacterial activity against glycopeptide-intermediate Staphylococcus aureus; format: functional
Nucleic Acid [10] = assay: Binding affinity to Staphylococcus aureus DNA at 25 to 200 ug/mL by Hoescht dye competition assay; format: nucleic-acid assay
How it was run: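 Compounds at 25, 50, 100, 150 and 200 mg/L were added in triplicate, and the drop in emission at 461 nm was measured against Hoechst-stained untreated cells.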

CHO = assay: Cytotoxicity against CHO cells assessed as cell viability at 25 to 100 times MIC after 24 hrs by MTS assay; format: cell-based, Cricetulus griseus; details: chinese hamster
How it was run: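 CHO cells in RPMI-1640 were seeded at 5000 cells/well, allowed to attach overnight, then exposed to 25, 50 and 100 mg/L for 24 h. MTS was added for 120 min and absorbance read at 505 nm. Results are % versus untreated controls (with or without 5% DMSO), from at least three experiments.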

Nucleic Acid [11] = assay: Binding affinity to Escherichia coli DNA at 25 to 200 ug/mL by Hoescht dye competition assay; format: nucleic-acid assay
Escherichia coli = assay: Antibacterial activity against Escherichia coli; format: functional
Staphylococcus aureus [12] = assay: Antibacterial activity against Staphylococcus aureus assessed as depolarization at […] measured for 60 mins by fluorescence spectrophotometer relative to nisin; format: functional, organism-based
How it was run: (§2)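 Cells were loaded with 0.4 μM diSC3(5) for 1 h at 37 °C, then KCl was added. After compound addition in a stirred cuvette at 37 °C, fluorescence (ex 622, em 670 nm) was followed for 60 min. Cells plus dye gave the background; the change was expressed as % of the nisin control (100%).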

Enterococcus = assay: Antibacterial activity against vancomycin-resistant Enterococcus; format: functional
Staphylococcus aureus [13] = assay: Antibacterial activity against Staphylococcus aureus ATCC 29213 assessed as inhibition of cell wall synthesis at 0.5 to 8 times MIC treated 5 mins before [3H]N-acetylglucosamine challenge measured after 30 mins by [3H]N-acetylglucosamine incorporation assay; format: functional, organism-based
Staphylococcus aureus [14] = assay: Antibacterial activity against Staphylococcus aureus ATCC 29213 assessed as inhibition of RNA synthesis at 0.5 to 8 times MIC treated 5 mins before [3H]uridine challenge measured after 30 mins by [3H]uridine incorporation assay; format: functional, organism-based; how it was run: as §1
Staphylococcus aureus [15] = assay: Antibacterial activity against Staphylococcus aureus ATCC 29213 assessed as inhibition of protein synthesis at 0.5 to 8 times MIC treated 5 mins before [3H]leucine challenge measured after 30 mins by [3H]leucine incorporation assay; format: functional, organism-based; how it was run: as §1
Staphylococcus aureus [16] = assay: Antibacterial activity against Staphylococcus aureus ATCC 29213 assessed as inhibition of lipid synthesis at 0.5 to 8 times MIC treated 5 mins before [3H]glycerol challenge measured after 60 mins by [3H]glycerol incorporation assay; format: functional, organism-based
How it was run: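 Lipid synthesis: early-exponential S. aureus was mixed in triplicate with compound (0.25-4.0 μg/mL) or cerulenin. After 5 min at room temperature, [3H]glycerol (0.5 μCi) was added. Mixtures were centrifuged, and the organic phase was dried and counted by liquid scintillation.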

Staphylococcus aureus [17] = assay: Antibacterial activity against Staphylococcus aureus ATCC 29213 assessed as inhibition of DNA synthesis at 0.5 to 8 times MIC treated 5 mins before [3H]thymidine challenge measured after 30 mins by [3H]thymidine incorporation assay; format: functional, organism-based; how it was run: as §1
Staphylococcus aureus [18] = assay: Antibacterial activity against Staphylococcus aureus assessed as depolarization at 4 mg/L measured for 60 mins by fluorescence spectrophotometer relative to nisin; format: functional, organism-based; how it was run: as §2
Staphylococcus aureus [19] = assay: Antibacterial activity against Staphylococcus aureus assessed as depolarization at 32 mg/L measured for 60 mins by fluorescence spectrophotometer relative to nisin; format: functional, organism-based; how it was run: as §2

SMILES	MIC (Staphylococcus aureus [2]) [µg/mL]	Ka (Nucleic Acid [3]) [×10⁶ /M]	MIC (Staphylococcus aureus [4]) [µg/mL]	other results
O=C(O)c1cn(C2CC2)c2cc(N3CCNCC3)c(F)cc2c1=O	–	–	–	Activity (Staphylococcus aureus [1]): Active
Cn1cc(NC(=O)CCCCCCCCCCCC(=O)Nc2cc(C(=O)NCCN3CCCCC3)n(C)c2)cc1C(=O)NCCN1CCCCC1	> 32	0.0125	> 32	–
CC(=O)NC[C@H]1CN(c2ccc(N3CCOCC3)c(F)c2)C(=O)O1	–	–	–	Activity (Staphylococcus aureus [5]): Active
CN(C)c1ccc(NC(=O)c2cc(NC(=O)c3ccc(C(=O)c4ccc(C(=O)Nc5cc(C(=O)Nc6ccc(N(C)C)cc6)n(C)c5)cc4)cc3)cn2C)cc1	> 32	0.391	> 32	–
CO[C@H]1/C=C/O[C@@]2(C)Oc3c(C)c(O)c4c(O)c(c(/C=N/N5CCN(C)CC5)c(O)c4c3C2=O)NC(=O)/C(C)=C\C=C\[C@H](C)[C@H](O)[C@@H](C)[C@@H](O)[C@@H](C)[C@H](OC(C)=O)[C@@H]1C	–	–	–	Activity (Staphylococcus aureus [6]): Active
Cn1cc(NC(=O)c2ccc(C(=O)c3ccccc3)cc2)cc1C(=O)NCCN1CCCC1	–	0.106	–	–
Cn1cc(NC(=O)c2ccccc2)cc1C(=O)NCCN1CCCCC1	> 32	0.173	> 32	–
Cn1cc(NC(=O)c2ccc(C(O)c3ccc(C(=O)Nc4cc(C(=O)NCCN5CCCCC5)n(C)c4)cc3)cc2)cc1C(=O)NCCN1CCCCC1	> 32	0.0098	> 32	–
Cn1cc(NC(=O)c2ccc(Cc3ccc(C(=O)Nc4cc(C(=O)NCCN5CCCC5)n(C)c4)cc3)cc2)cc1C(=O)NCCN1CCCC1	> 32	0.154	> 32	–
Cn1cc(NC(=O)c2ccc(C(=O)c3ccc(C(=O)Nc4cc(C(=O)NCCN5CCOCC5)n(C)c4)cc3)cc2)cc1C(=O)NCCN1CCOCC1	4 (≈ 5.41 µM)	–	8 (≈ 10.8 µM)	–
CN[C@H](CC(C)C)C(=O)N[C@H]1C(=O)N[C@@H](CC(N)=O)C(=O)N[C@H]2C(=O)N[C@H]3C(=O)N[C@H](C(=O)N[C@H](C(=O)O)c4cc(O)cc(O)c4-c4cc3ccc4O)[C@H](O)c3ccc(c(Cl)c3)Oc3cc2cc(c3O[C@@H]2O[C@H](CO)[C@@H](O)[C@H](O)[C@H]2O[C@H]2C[C@](C)(N)[C@H](O)[C@H](C)O2)Oc2ccc(cc2Cl)[C@H]1O	–	–	–	Activity (Staphylococcus aureus [7]): Active
Cn1cc(NC(=O)c2ccc(Cc3ccc(C(=O)Nc4cc(C(=O)NCCN5CCCCC5)n(C)c4)cc3)cc2)cc1C(=O)NCCN1CCCCC1	> 32	0.0238	> 32	–
C/C=C/C/C=C/CCC(=O)[C@H]1O[C@H]1C(N)=O	–	–	–	Activity (Staphylococcus aureus [8]): Active
Cn1cc(NC(=O)c2ccc(C(=O)c3ccc(C(=O)Nc4cn(C)c(C(=O)NCCN5CCOCC5)n4)cc3)cc2)nc1C(=O)NCCN1CCOCC1	> 32	–	> 32	–
Cn1cc(NC(=O)c2ccc(C(=O)c3ccc(C(=O)Nc4cc(C(=O)NCCN5CCCC5)n(C)c4)cc3)cc2)cc1C(=O)NCCN1CCCC1	1 (≈ 1.41 µM)	0.679	2 (≈ 2.83 µM)	MIC (Staphylococcus aureus [9]): 0.5 µg/mL (≈ 0.707 µM); Activity (Nucleic Acid [10]): Active; Activity (CHO): Not Active; Activity (Nucleic Acid [11]): Active; MIC (Escherichia coli): 16 µg/mL (≈ 22.6 µM); Activity (Staphylococcus aureus [12]): Active; MIC (Enterococcus): 4 µg/mL (≈ 5.66 µM)
Cn1cc(NC(=O)c2ccc(C(=O)c3ccc(C(=O)Nc4cn(C)c(C(=O)NCCN5CCCC5)n4)cc3)cc2)nc1C(=O)NCCN1CCCC1	32 (≈ 45.1 µM)	–	32 (≈ 45.1 µM)	–
Cn1cc(NC(=O)c2ccc(C(=O)c3ccccc3)cc2)cc1C(=O)NCCN1CCCCC1	–	0.227	–	–
Cn1cc(NC(=O)c2ccc(C(=O)c3ccc(C(=O)Nc4cc(C(=O)NCCN5CCCCC5)n(C)c4)cc3)cc2)cc1C(=O)NCCN1CCCCC1	0.5 (≈ 0.68 µM)	0.931	1 (≈ 1.36 µM)	MIC (Staphylococcus aureus [9]): 0.5 µg/mL (≈ 0.68 µM); Activity (Staphylococcus aureus [13]): inactive; Activity (CHO): Not Active; Activity (Staphylococcus aureus [14]): inactive; Activity (Staphylococcus aureus [15]): inactive; MIC (Escherichia coli): 16 µg/mL (≈ 21.8 µM); Activity (Staphylococcus aureus [16]): inactive; Activity (Staphylococcus aureus [17]): inactive; MIC (Enterococcus): 4 µg/mL (≈ 5.44 µM); Activity (Staphylococcus aureus [18]): Active
Cn1cc(NC(=O)c2ccc(C(O)c3ccc(C(=O)Nc4cc(C(=O)NCCN5CCCC5)n(C)c4)cc3)cc2)cc1C(=O)NCCN1CCCC1	> 32	0.175	> 32	–
CN(C)CCCNC(=O)c1cc(NC(=O)c2ccc(C(=O)c3ccc(C(=O)Nc4cc(C(=O)NCCCN(C)C)n(C)c4)cc3)cc2)cn1C	8 (≈ 11.7 µM)	1	16 (≈ 23.4 µM)	MIC (Staphylococcus aureus [9]): 8 µg/mL (≈ 11.7 µM)
Cn1cc(NC(=O)CCCCCCCCCCCC(=O)Nc2cc(C(=O)NCCN3CCCC3)n(C)c2)cc1C(=O)NCCN1CCCC1	> 32	0.021	> 32	Activity (Staphylococcus aureus [19]): inactive
Cn1cc(NC(=O)c2ccccc2)cc1C(=O)NCCN1CCCC1	> 32	0.11	> 32	–
CN(C)c1ccc(NC(=O)c2nc(NC(=O)c3ccc(C(=O)c4ccc(C(=O)Nc5cn(C)c(C(=O)Nc6ccc(N(C)C)cc6)n5)cc4)cc3)cn2C)cc1	> 32	–	> 32	–
CN1CCN(CCCNC(=O)c2cc(NC(=O)c3ccc(C(=O)c4ccc(C(=O)Nc5cc(C(=O)NCCCN6CCN(C)CC6)n(C)c5)cc4)cc3)cn2C)CC1	> 32	0.108	> 32	Activity (Nucleic Acid [10]): inactive; Activity (Nucleic Acid [11]): inactive
Cn1cc(NC(=O)c2ccc(C(=O)c3ccc(C(=O)Nc4cn(C)c(C(=O)NCCN5CCCCC5)n4)cc3)cc2)nc1C(=O)NCCN1CCCCC1	4 (≈ 5.43 µM)	–	8 (≈ 10.9 µM)	Activity (Nucleic Acid [10]): Active; Activity (Nucleic Acid [11]): Active
